Data reported in ChEMBL document CHEMBL2390864, “Artemisinin-derived dimer phosphate esters as potent anti-cytomegalovirus (anti-CMV) and anti-cancer agents: a structure-activity study” (Bioorg Med Chem, 2013).

Experiments:
Cytomegalovirus = test: Antiviral activity against Cytomegalovirus infected in HFF after 72 hrs by luciferase reporter gene assay; format: functional, organism-based; details: Human betaherpesvirus 5, 72 h
Outline: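 Human foreskin fibroblasts (HFFs) were infected with CMV and treated with compound across a dose range. Luciferase activity was read at 72 h post infection as a marker of late CMV gene expression. EC50 was derived from this read-out.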

[1] = Therapeutic index, ratio of IC50 for PHA-stimulated human PBMC cells to IC50 for human JURKAT-TALL cells; format: cell-based; details: PHA-stimulated PBMC cells versus JURKAT-TALL cells, read-out: Ratio IC50
Outline: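 The therapeutic index is the IC50 in PHA-stimulated PBMCs (PHA 10 µg/ml for 24 h, then drug for 48 h, AlamarBlue) divided by the IC50 in Jurkat cells (drug for 48 h, AlamarBlue).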

[2] = Cytotoxicity against human JURKAT-TALL cells after 48 hrs by Alamar Blue assay; format: functional, cell-based
Outline: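 Jurkat T-ALL cells were treated with compound for 48 h, and growth inhibition was read by AlamarBlue assay to give IC50.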

PBMC = test: Cytotoxicity against PHA-stimulated human PBMC cells after 48 hrs by Alamar Blue assay; format: cell-based
Outline: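 PBMCs came from 4 consenting healthy volunteers and were stimulated with phytohemagglutinin (10 µg/ml) for 24 h. Drug or vehicle was then added for a further 48 h, and viability was read by AlamarBlue. IC50 is the average of 4 experiments, each run in triplicate.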

[3] = Selectivity index, ratio of CC50 for HFF to EC50 for Cytomegalovirus

With `C[C@H]1[C@@H](CC(COP2(=S)Oc3ccccc3-c3ccccc3O2)C[C@H]2O[C@@H]3O[C@@]4(C)CC[C@H]5[C@H](C)CC[C@@H]([C@H]2C)[C@@]35OO4)O[C@@H]2O[C@@]3(C)CC[C@H]4[C@H](C)CC[C@@H]1[C@@]24OO3` (stereo partly specified) the EC50 (Cytomegalovirus) was 70 nM, the selectivity ratio [1] was over 20.7 and the IC50 [2] was 1930 nM. It also gave an IC50 (PBMC) of over 40000 nM.
For `CC(C)c1ccc(OP(=O)(OCC(C[C@H]2O[C@@H]3O[C@@]4(C)CC[C@H]5[C@H](C)CC[C@@H]([C@H]2C)[C@@]35OO4)C[C@H]2O[C@@H]3O[C@@]4(C)CC[C@H]5[C@H](C)CC[C@@H]([C@H]2C)[C@@]35OO4)Oc2ccc(C(C)C)cc2)cc1` (stereo partly specified), the EC50 (Cytomegalovirus) was 300 nM, the selectivity ratio [1] was over 78.3 and the IC50 [2] was 511 nM. The IC50 (PBMC) was over 40000 nM.
Work on `Cc1cccc(C)c1OP(=O)(OCC(C[C@H]1O[C@@H]2O[C@@]3(C)CC[C@H]4[C@H](C)CC[C@@H]([C@H]1C)[C@@]24OO3)C[C@H]1O[C@@H]2O[C@@]3(C)CC[C@H]4[C@H](C)CC[C@@H]([C@H]1C)[C@@]24OO3)Oc1c(C)cccc1C` (stereo partly specified) yielded an EC50 (Cytomegalovirus) of 71 nM, a selectivity ratio [1] of over 135 and an IC50 [2] of 296 nM. The IC50 (PBMC) was over 40000 nM.
With `C[C@H]1[C@@H](CC(CO)C[C@H]2O[C@@H]3O[C@@]4(C)CC[C@H]5[C@H](C)CC[C@@H]([C@H]2C)[C@@]35OO4)O[C@@H]2O[C@@]3(C)CC[C@H]4[C@H](C)CC[C@@H]1[C@@]24OO3` (stereo partly specified) the EC50 (Cytomegalovirus) was 160 nM.
`COc1cccc2c1C(=O)c1c(O)c3c(c(O)c1C2=O)C[C@@](O)(C(=O)CO)C[C@@H]3O[C@H]1C[C@H](N)[C@H](O)[C@H](C)O1` [DOXORUBICIN] showed an IC50 [2] of 9.6 nM and an IC50 (PBMC) of 271 nM.
In the case of `C[C@H]1[C@@H](CC(COP(=O)(Oc2ccccc2)Oc2ccccc2)C[C@H]2O[C@@H]3O[C@@]4(C)CC[C@H]5[C@H](C)CC[C@@H]([C@H]2C)[C@@]35OO4)O[C@@H]2O[C@@]3(C)CC[C@H]4[C@H](C)CC[C@@H]1[C@@]24OO3` (stereo partly specified), the EC50 (Cytomegalovirus) is reported as 39 nM, the “Ratio CC50/EC50” value [3] is reported as 1500 and the selectivity ratio [1] is reported as 14.8. It also gave an IC50 [2] of 100 nM and an IC50 (PBMC) of 1480 nM.
Work on `C[C@H]1[C@@H](CC(COP(=S)(Oc2ccccc2)Oc2ccccc2)C[C@H]2O[C@@H]3O[C@@]4(C)CC[C@H]5[C@H](C)CC[C@@H]([C@H]2C)[C@@]35OO4)O[C@@H]2O[C@@]3(C)CC[C@H]4[C@H](C)CC[C@@H]1[C@@]24OO3` (stereo partly specified) yielded an EC50 (Cytomegalovirus) of 78 nM, a selectivity ratio [1] of over 22.9 and an IC50 [2] of 1750 nM. It also gave an IC50 (PBMC) of over 40000 nM.
Work on `CO[C@H]1O[C@@H]2O[C@@]3(C)CC[C@H]4[C@H](C)CC[C@@H]([C@H]1C)[C@@]24OO3` yielded an EC50 (Cytomegalovirus) of 5300 nM, an IC50 [2] of over 30000 nM and an IC50 (PBMC) of over 100000 nM.
In the case of `C[C@H]1[C@H](OC(=O)CCC(=O)O)O[C@@H]2O[C@@]3(C)CC[C@H]4[C@H](C)CC[C@@H]1[C@@]24OO3` [SODIUM ARESUNATE], the EC50 (Cytomegalovirus) is reported as 18500 nM, the selectivity ratio [1] is reported as 4 and the IC50 [2] is reported as 6890 nM. It also gave an IC50 (PBMC) of 27400 nM.
In the case of `C[C@H]1[C@@H](CC(COP(=O)(O)Oc2ccccc2)C[C@H]2O[C@@H]3O[C@@]4(C)CC[C@H]5[C@H](C)CC[C@@H]([C@H]2C)[C@@]35OO4)O[C@@H]2O[C@@]3(C)CC[C@H]4[C@H](C)CC[C@@H]1[C@@]24OO3` (stereo partly specified), the EC50 (Cytomegalovirus) is reported as over 300 nM, the IC50 [2] is reported as 7440 nM and the IC50 (PBMC) is reported as over 40000 nM.
Work on `C[C@H]1[C@@H](CC(COP2(=O)Oc3ccccc3-c3ccccc3O2)C[C@H]2O[C@@H]3O[C@@]4(C)CC[C@H]5[C@H](C)CC[C@@H]([C@H]2C)[C@@]35OO4)O[C@@H]2O[C@@]3(C)CC[C@H]4[C@H](C)CC[C@@H]1[C@@]24OO3` (stereo partly specified) yielded an EC50 (Cytomegalovirus) of 72 nM, a selectivity ratio [1] of 10.4 and an IC50 [2] of 220 nM. It also gave an IC50 (PBMC) of 2280 nM.
With `C[C@H]1[C@@H](CC(COP(=O)(Oc2ccc(Cl)cc2)Oc2ccc(Cl)cc2)C[C@H]2O[C@@H]3O[C@@]4(C)CC[C@H]5[C@H](C)CC[C@@H]([C@H]2C)[C@@]35OO4)O[C@@H]2O[C@@]3(C)CC[C@H]4[C@H](C)CC[C@@H]1[C@@]24OO3` (stereo partly specified) the EC50 (Cytomegalovirus) was 66 nM, the selectivity ratio [1] was over 263 and the IC50 [2] was 152 nM. For the same molecule, the IC50 (PBMC) was over 40000 nM.
For `C[C@H]1[C@@H](CC(COP(=O)(OC2CCCCC2)OC2CCCCC2)C[C@H]2O[C@@H]3O[C@@]4(C)CC[C@H]5[C@H](C)CC[C@@H]([C@H]2C)[C@@]35OO4)O[C@@H]2O[C@@]3(C)CC[C@H]4[C@H](C)CC[C@@H]1[C@@]24OO3` (stereo partly specified), the EC50 (Cytomegalovirus) was 44 nM, the selectivity ratio [1] was 7.1 and the IC50 [2] was 287 nM. It also gave an IC50 (PBMC) of 2030 nM.
